{"source": "ChEMBL document CHEMBL5649170", "about": "“Sustained microglial depletion with CSF1R inhibitor impairs parenchymal plaque development in an Alzheimer's disease model” (Nat Commun, 2019)", "key": {"Mus musculus [1]": {"system": "Mus musculus", "assay": "Antialzheimer activity in 5XFAD mouse assessed as number of plaques per FOV in […] cortex at 75 ppm administered as rodent chow starting from 1.5 months and measured after 5 months by immunolabeling based confocal microscopic analysis (reference value: […] to […])", "type": "functional", "details": "route po, time 3.5 months, 2555 h"}, "Mus musculus [2]": {"system": "Mus musculus", "assay": "Antialzheimer activity in 5XFAD mouse assessed as reduction in plaque pathology in […] cortex at 600 ppm administered as rodent chow starting from 1.5 months and measured after 5 months by immunolabeling based confocal microscopic analysis", "type": "functional, organism-based", "details": "route po, time 3.5 months", "how_it_was_run": "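5xFAD mice received 600 ppm PLX3397 in AIN-76A chow from 1.5 to 5 months of age. Brain sections were stained with Thio-S for dense-core plaques and immunolabeled for IBA1, then examined by confocal microscopy.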"}, "[3]": {"assay": "Drug concentration in wildtype mouse plasma at 75 ppm administered as rodent chow starting from 1.5 months and measured after 5 months", "type": "ADME, cell-free", "details": "route po, time 3.5 months", "how_it_was_run": "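WT or 5xFAD mice were fed PLX3397 in AIN-76A chow at 600 ppm or 75 ppm from 1.5 to 5 months of age. Terminal brain and plasma drug concentrations were determined at study end.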"}, "Mus musculus [4]": {"system": "Mus musculus", "assay": "Antialzheimer activity in 5XFAD mouse assessed as microglial numbers by measuring number of Iba positive cells per FOV in […] cortex at 75 ppm administered as rodent chow starting from 1.5 months and measured after 5 months by immunolabeling based confocal microscopic analysis (reference value: 176 to 654)", "type": "functional", "details": "route po, time 3.5 months, 2555 h", "how_it_was_run": "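5xFAD mice fed PLX3397 at 75 ppm in AIN-76A chow from 1.5 to 5 months of age; retrosplenial and somatosensory cortex sections stained with Thio-S and immunolabeled for IBA1; confocal imaging, IBA1+ cells and plaques quantified per region; two-tailed independent t-test, n = 4–5 per group, mean ± SEM.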"}, "[5]": {"molecular_target": "Calcium/calmodulin-dependent protein kinase type II subunit beta (Homo sapiens, UniProt Q13554)", "sequence (Q13554 whole entry)": "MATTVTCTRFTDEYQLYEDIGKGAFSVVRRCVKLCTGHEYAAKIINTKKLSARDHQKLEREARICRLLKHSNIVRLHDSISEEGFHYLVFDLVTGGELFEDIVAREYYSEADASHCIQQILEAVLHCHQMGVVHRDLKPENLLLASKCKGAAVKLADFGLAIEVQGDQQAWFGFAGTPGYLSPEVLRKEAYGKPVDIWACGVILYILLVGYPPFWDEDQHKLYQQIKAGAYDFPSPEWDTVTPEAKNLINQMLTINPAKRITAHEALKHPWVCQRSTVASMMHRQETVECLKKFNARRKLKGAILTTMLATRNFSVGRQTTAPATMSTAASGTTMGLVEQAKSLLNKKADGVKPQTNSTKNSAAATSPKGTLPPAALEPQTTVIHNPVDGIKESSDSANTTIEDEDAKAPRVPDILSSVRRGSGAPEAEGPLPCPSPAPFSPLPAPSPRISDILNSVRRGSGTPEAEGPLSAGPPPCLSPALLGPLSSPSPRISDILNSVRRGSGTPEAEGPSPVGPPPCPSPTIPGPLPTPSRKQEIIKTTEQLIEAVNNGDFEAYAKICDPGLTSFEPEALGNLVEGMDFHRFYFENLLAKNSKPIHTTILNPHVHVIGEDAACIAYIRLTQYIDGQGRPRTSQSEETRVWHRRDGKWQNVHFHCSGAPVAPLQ", "assay": "Inhibition of CAMK2B (unknown origin)"}, "[6]": {"assay": "Effect on Cst7 gene expression in wild type mouse thalamus at 1200 ppm administered as rodent chow starting from 1.5 months and measured after 7 months by RNA-Seq analysis (reference value: 0 to 1.803 RPKM)", "type": "functional", "details": "route po, time 5.5 months, 4015 h"}, "[7]": {"molecular_target": "Casein kinase I isoform gamma-2 (Homo sapiens, UniProt P78368)", "assay": "Inhibition of CSNK1G2 (unknown origin)"}, "[8]": {"molecular_target": "Inhibitor of nuclear factor kappa-B kinase subunit alpha (Homo sapiens, UniProt O15111)", "sequence (O15111 whole entry)": "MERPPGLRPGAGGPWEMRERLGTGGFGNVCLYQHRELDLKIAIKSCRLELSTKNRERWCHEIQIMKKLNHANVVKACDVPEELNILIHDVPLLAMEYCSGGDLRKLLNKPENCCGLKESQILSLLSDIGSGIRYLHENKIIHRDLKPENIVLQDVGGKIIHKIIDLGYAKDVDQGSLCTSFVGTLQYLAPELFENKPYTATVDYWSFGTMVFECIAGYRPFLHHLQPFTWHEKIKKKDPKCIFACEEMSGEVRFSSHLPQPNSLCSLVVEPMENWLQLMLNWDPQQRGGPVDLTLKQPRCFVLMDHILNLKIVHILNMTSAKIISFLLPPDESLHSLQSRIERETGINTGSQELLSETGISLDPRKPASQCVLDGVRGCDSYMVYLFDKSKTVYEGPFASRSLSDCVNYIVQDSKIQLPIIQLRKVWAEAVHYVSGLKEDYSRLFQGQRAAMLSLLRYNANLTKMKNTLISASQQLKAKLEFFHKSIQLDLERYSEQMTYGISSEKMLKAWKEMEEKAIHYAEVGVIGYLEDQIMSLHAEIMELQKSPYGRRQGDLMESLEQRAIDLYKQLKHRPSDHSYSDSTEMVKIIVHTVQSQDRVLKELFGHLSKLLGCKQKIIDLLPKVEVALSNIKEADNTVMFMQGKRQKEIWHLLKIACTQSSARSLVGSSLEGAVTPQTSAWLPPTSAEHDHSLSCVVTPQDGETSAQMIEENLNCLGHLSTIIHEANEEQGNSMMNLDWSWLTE", "assay": "Inhibition of CHUK (unknown origin)"}, "[9]": {"molecular_target": "Protein kinase C iota type (Homo sapiens, UniProt P41743)", "sequence (P41743 whole entry)": "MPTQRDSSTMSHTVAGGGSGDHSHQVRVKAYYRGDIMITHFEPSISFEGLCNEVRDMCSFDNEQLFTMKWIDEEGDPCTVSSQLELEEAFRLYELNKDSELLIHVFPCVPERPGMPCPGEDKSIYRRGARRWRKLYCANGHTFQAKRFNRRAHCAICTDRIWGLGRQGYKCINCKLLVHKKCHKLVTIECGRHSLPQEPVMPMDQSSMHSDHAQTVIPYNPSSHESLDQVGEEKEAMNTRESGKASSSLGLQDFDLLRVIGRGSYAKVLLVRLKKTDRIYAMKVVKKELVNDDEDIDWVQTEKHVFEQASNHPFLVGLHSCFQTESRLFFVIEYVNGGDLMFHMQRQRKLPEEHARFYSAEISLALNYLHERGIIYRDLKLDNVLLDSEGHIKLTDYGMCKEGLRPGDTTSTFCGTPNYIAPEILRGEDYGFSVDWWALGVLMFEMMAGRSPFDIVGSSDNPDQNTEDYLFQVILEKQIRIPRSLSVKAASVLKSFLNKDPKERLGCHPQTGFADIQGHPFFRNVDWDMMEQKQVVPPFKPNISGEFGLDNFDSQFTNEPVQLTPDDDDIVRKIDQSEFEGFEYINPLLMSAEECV", "assay": "Inhibition of PRKCI (unknown origin)"}, "[10]": {"molecular_target": "Calcium/calmodulin-dependent protein kinase type II subunit alpha (Homo sapiens, UniProt Q9UQM7)", "assay": "Inhibition of CAMK2A (unknown origin)"}, "[11]": {"molecular_target": "Serine/threonine-protein kinase Chk1 (Homo sapiens, UniProt O14757)", "assay": "Inhibition of CHEK1 (unknown origin)"}, "[12]": {"molecular_target": "Tyrosine-protein kinase HCK (Homo sapiens, UniProt P08631)", "assay": "Inhibition of HCK (unknown origin)"}, "[13]": {"assay": "Effect on Hexb gene expression in 5XFAD mouse cortex at 1200 ppm administered as rodent chow starting from 1.5 months and measured after 7 months by RNA-Seq analysis (reference value: 70.260 to 103.252 RPKM)", "type": "functional", "details": "route po, time 5.5 months, 4015 h"}, "Mus musculus [14]": {"system": "Mus musculus", "assay": "Prevention of Hgf gene downregulation in 5XFAD mouse hippocampus at 1200 ppm administered as rodent chow starting from 1.5 months and measured after 7 months by Nanostring analysis", "type": "functional, tissue-based", "details": "route po, time 5.5 months"}, "[15]": {"molecular_target": "Megakaryocyte-associated tyrosine-protein kinase (Homo sapiens, UniProt P42679)", "sequence (P42679 whole entry)": "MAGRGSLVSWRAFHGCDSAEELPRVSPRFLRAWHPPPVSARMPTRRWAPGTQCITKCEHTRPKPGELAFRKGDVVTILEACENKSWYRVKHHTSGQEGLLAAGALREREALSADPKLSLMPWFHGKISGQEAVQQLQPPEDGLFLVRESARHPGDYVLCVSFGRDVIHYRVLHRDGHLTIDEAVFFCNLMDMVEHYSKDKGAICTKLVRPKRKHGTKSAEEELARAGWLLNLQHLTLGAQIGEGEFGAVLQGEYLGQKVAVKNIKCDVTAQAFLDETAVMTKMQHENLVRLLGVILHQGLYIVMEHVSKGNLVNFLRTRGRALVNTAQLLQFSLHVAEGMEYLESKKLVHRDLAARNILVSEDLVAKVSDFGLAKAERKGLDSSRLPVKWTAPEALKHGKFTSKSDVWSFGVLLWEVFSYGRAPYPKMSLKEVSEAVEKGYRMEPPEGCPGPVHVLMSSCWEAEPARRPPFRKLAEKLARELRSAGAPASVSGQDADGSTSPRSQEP", "assay": "Inhibition of MATK (unknown origin)"}, "[16]": {"assay": "Toxicity in wildtype mouse assessed as proportion of time spent freezing at 1200 ppm administered as rodent chow for 10 to 24 weeks by […] (reference value: 0.10 to 0.53)", "details": "in vivo, po, time 10-24 weeks"}, "[17]": {"molecular_target": "Calcium/calmodulin-dependent protein kinase type IV (Homo sapiens, UniProt Q16566)", "sequence (Q16566 whole entry)": "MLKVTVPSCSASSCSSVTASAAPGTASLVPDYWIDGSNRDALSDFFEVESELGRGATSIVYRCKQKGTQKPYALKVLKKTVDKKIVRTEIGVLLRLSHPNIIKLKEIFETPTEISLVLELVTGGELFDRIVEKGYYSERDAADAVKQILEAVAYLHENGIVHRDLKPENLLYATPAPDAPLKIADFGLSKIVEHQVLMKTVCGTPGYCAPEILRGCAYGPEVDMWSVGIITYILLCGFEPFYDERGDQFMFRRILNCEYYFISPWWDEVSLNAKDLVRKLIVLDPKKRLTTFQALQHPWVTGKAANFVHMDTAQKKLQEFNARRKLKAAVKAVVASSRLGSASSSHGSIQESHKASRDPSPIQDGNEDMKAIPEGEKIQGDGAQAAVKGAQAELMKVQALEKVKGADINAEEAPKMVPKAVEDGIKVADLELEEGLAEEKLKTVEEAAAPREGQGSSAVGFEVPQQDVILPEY", "assay": "Inhibition of CAMK4 (unknown origin)"}, "[18]": {"assay": "Effect on Cst7 gene expression in wild type mouse cortex at 1200 ppm administered as rodent chow starting from 1.5 months and measured after 7 months by RNA-Seq analysis (reference value: 0.102 to 0.891 RPKM)", "type": "functional", "details": "route po, time 5.5 months, 4015 h"}, "[19]": {"assay": "Oral bioavailability in female rat at 45 mg/kg administered as single via gavage", "type": "ADME, organism-based", "details": "in vivo"}, "SRSF protein kinase 2": {"molecular_target": "SRSF protein kinase 2 (Homo sapiens, UniProt P78362)", "assay": "Inhibition of SRPK2 (unknown origin)"}, "[20]": {"molecular_target": "Protein-tyrosine kinase 2-beta (Homo sapiens, UniProt Q14289)", "sequence (Q14289 whole entry)": "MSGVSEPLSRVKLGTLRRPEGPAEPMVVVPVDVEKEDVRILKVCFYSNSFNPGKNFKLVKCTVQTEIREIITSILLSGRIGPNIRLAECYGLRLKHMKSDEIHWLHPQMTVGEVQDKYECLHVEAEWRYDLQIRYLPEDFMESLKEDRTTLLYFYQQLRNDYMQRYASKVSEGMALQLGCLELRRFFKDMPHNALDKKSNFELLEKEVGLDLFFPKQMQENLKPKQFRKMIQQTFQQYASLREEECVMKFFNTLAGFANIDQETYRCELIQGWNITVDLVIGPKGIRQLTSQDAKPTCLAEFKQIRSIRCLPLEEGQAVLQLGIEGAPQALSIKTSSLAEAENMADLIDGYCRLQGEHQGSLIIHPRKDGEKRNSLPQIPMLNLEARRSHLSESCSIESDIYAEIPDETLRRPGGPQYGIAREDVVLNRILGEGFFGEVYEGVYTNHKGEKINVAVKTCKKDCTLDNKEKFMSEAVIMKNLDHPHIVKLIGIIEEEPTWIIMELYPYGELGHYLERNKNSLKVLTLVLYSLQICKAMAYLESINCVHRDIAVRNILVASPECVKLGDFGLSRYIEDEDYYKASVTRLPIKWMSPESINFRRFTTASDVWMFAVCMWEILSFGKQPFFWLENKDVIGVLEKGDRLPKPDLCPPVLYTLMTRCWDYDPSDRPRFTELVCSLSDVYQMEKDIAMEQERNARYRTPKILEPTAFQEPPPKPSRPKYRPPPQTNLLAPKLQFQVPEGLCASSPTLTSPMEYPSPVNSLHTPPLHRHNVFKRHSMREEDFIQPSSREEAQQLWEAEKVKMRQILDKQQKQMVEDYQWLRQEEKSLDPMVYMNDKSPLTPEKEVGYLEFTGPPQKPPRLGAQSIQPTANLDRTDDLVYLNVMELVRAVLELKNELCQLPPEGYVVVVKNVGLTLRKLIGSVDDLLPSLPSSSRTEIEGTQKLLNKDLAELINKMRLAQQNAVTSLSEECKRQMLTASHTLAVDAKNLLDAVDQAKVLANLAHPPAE", "assay": "Inhibition of PTK2B (unknown origin)"}, "Mus musculus [21]": {"system": "Mus musculus", "assay": "Prevention of Tgfb1 gene upregulation in 5XFAD mouse hippocampus at 1200 ppm administered as rodent chow starting from 1.5 months and measured after 7 months by Nanostring analysis", "type": "functional, tissue-based", "details": "route po, time 5.5 months"}, "[22]": {"assay": "Effect on Siglech gene expression in wild type mouse thalamus at 1200 ppm administered as rodent chow starting from 1.5 months and measured after 7 months by RNA-Seq analysis (reference value: 2.864 to 4.605 RPKM)", "type": "functional", "details": "route po, time 5.5 months, 4015 h"}, "Mus musculus [23]": {"system": "Mus musculus", "assay": "Effect on APP processing pathway in 5XFAD mouse assessed as PS1 protein signal intensity in cortex at 1200 ppm administered as rodent starting from 1.5 months and measured after 7 months (reference value: 64.603 to 143.235 %)", "type": "functional", "details": "route po, time 5.5 months, 4015 h"}, "Mus musculus [24]": {"system": "Mus musculus", "assay": "Induction of cerebral amyloid angiopathy in […] mouse at 1200 ppm administered as rodent chow for 24 weeks by immunolabeling based confocal microscopic analysis", "type": "functional, organism-based", "details": "route po"}, "Ephrin type-B receptor 2": {"molecular_target": "Ephrin type-B receptor 2 (Homo sapiens, UniProt P29323)", "sequence (P29323 whole entry)": "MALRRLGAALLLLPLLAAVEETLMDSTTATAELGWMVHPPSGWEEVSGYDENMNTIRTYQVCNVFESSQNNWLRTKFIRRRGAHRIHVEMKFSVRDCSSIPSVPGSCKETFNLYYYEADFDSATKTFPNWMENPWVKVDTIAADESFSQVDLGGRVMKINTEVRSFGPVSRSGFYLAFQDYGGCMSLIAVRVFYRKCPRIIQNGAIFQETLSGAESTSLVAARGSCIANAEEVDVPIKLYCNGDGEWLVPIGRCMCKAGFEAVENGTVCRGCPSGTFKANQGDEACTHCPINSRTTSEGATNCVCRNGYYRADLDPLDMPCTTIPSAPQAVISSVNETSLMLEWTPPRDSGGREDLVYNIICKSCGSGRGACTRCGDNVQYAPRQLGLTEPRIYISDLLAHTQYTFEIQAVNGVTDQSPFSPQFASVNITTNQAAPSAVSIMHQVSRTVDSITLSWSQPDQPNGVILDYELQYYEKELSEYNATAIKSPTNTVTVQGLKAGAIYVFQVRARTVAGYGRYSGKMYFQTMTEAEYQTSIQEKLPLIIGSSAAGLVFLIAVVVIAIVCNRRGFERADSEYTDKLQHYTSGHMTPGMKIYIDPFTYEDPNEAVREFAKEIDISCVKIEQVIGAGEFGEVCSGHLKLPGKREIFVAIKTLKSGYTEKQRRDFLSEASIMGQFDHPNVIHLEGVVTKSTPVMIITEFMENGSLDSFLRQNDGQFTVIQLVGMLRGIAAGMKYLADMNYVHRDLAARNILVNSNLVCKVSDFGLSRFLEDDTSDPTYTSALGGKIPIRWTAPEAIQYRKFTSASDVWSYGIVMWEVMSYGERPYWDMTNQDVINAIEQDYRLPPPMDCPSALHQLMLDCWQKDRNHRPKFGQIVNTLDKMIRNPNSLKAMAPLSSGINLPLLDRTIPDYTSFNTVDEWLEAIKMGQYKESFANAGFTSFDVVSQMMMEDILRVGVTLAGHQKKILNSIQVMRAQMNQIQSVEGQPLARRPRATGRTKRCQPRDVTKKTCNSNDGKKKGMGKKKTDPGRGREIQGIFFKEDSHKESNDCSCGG", "assay": "Inhibition of EPHB2 (unknown origin)"}, "[25]": {"molecular_target": "Proto-oncogene tyrosine-protein kinase Src (Homo sapiens, UniProt P12931)", "assay": "Inhibition of SRC (unknown origin)"}}, "note": "Calls of active or inactive are those of the source. No cut-off for these calls is given here."}
{"smiles": "FC(F)(F)c1ccc(CNc2ccc(Cc3c[nH]c4ncc(Cl)cc34)cn2)cn1", "note": "[PEXIDARTINIB]", "values": [{"measurement": "Activity", "setting": "Mus musculus [1]", "result": 34}, {"measurement": "Activity", "setting": "Mus musculus [2]", "result": "Active"}, {"measurement": "concentration at 2555 h", "setting": "[3]", "result": 12, "unit": "µM"}, {"measurement": "Activity", "setting": "Mus musculus [4]", "result": 229}]}
{"smiles": "COc1ncc(F)cc1CNc1ccc(Cc2c[nH]c3ncc(C)cc23)c(F)n1", "note": "[PLX-5622]", "values": [{"measurement": "IC50", "setting": "[5]", "result": "> 1000", "unit": "nM"}, {"measurement": "Activity", "setting": "[6]", "result": 0, "unit": "RPKM"}, {"measurement": "IC50", "setting": "[7]", "result": "> 1000", "unit": "nM"}, {"measurement": "IC50", "setting": "[8]", "result": "> 1000", "unit": "nM"}, {"measurement": "IC50", "setting": "[9]", "result": "> 1000", "unit": "nM"}, {"measurement": "IC50", "setting": "[10]", "result": "> 1000", "unit": "nM"}, {"measurement": "IC50", "setting": "[11]", "result": "> 1000", "unit": "nM"}, {"measurement": "IC50", "setting": "[12]", "result": "> 1000", "unit": "nM"}, {"measurement": "Activity", "setting": "[13]", "result": 11.641, "unit": "RPKM"}, {"measurement": "Activity", "setting": "Mus musculus [14]", "result": "Active"}, {"measurement": "IC50", "setting": "[15]", "result": "> 1000", "unit": "nM"}, {"measurement": "Activity", "setting": "[16]", "result": 0.13}, {"measurement": "IC50", "setting": "[17]", "result": "> 1000", "unit": "nM"}, {"measurement": "Activity", "setting": "[18]", "result": 0, "unit": "RPKM"}, {"measurement": "bioavailability", "setting": "[19]", "result": 89, "unit": "%"}, {"measurement": "IC50", "setting": "SRSF protein kinase 2", "result": "> 1000", "unit": "nM"}, {"measurement": "IC50", "setting": "[20]", "result": "> 1000", "unit": "nM"}, {"measurement": "Activity", "setting": "Mus musculus [21]", "result": "Active"}, {"measurement": "Activity", "setting": "[22]", "result": 0, "unit": "RPKM"}, {"measurement": "Activity", "setting": "Mus musculus [23]", "result": 56.036, "unit": "%"}, {"measurement": "Activity", "setting": "Mus musculus [24]", "result": "inactive"}, {"measurement": "IC50", "setting": "Ephrin type-B receptor 2", "result": "> 1000", "unit": "nM"}, {"measurement": "IC50", "setting": "[25]", "result": "> 1000", "unit": "nM"}]}
